Source: publication PMC10262665 (Science (New York, N.Y.), 2023)
Values belong to the molecule of their own block, whether it stands above or below them.

Assays:
LDHB [1] = target: T1, LDHB (Homo sapiens, UniProt P07195); assay: LDH enzyme activity assay; format: biochemical; settings: in vitro
In short: (§1)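 LDH isoform activity measured in vitro with test metabolites (adenosine nucleotides, CoA and acyl-CoAs) over a concentration range. IC50 is derived from the inhibition curves. Mode of inhibition is assessed against NAD and lactate.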

LDHA [2] = target: T2, LDHA (Homo sapiens, UniProt P00338); assay: LDH enzyme activity assay; format: biochemical; settings: in vitro
In short: as §1

PGAM2 = target: T3, PGAM2 (Homo sapiens, UniProt P15259); assay: MIDAS protein-metabolite interaction screen; format: binding; settings: significant PMI Q < 0.01
T3 sequence (P15259 1-253): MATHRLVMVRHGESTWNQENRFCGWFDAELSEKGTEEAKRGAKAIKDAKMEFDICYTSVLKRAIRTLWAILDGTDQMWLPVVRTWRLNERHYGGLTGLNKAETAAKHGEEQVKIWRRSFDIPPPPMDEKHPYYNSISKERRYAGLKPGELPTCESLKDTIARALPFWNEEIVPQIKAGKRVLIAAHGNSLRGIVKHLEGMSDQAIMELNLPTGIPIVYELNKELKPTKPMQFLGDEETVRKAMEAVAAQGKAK
In short: (§2)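 Purified protein is separated from a defined metabolite library by a semipermeable dialysis membrane that passes metabolites but not protein, then incubated to relative equilibrium. Protein is denatured and removed. Metabolites in both chambers are quantified by flow injection analysis–MS, with methods optimized for each pool. The between-chamber fold change is normalized and corrected for nonspecific interactions.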

PGAM1 = PGAM1 (Homo sapiens, UniProt P18669); assay: MIDAS protein-metabolite interaction screen; format: binding; settings: significant PMI Q < 0.01
In short: as §2

PKM2 = PKM2 (Homo sapiens, UniProt P14618); assay: MIDAS protein-metabolite interaction screen; format: binding; settings: significant PMI Q < 0.01
In short: as §2

CASTOR1 = target: T4, CASTOR1 (Homo sapiens, UniProt Q8WTX7); assay: MIDAS; format: binding; settings: significant PMI Q < 0.01
T4 sequence (Q8WTX7 1-329): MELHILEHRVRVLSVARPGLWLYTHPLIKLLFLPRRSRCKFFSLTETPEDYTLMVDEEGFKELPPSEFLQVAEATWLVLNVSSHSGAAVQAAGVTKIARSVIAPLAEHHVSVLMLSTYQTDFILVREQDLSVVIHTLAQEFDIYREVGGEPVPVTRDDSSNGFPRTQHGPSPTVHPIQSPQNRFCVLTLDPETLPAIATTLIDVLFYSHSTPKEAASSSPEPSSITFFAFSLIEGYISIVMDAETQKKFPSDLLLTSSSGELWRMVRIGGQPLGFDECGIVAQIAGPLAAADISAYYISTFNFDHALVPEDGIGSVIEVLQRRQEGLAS
In short: as §2

[3] = target: T5, phosphofructokinase (PFKP) (Homo sapiens, UniProt Q01813); assay: MIDAS protein-metabolite interaction screen; format: binding; settings: significant PMI Q < 0.01
T5 sequence (Q01813 1-784): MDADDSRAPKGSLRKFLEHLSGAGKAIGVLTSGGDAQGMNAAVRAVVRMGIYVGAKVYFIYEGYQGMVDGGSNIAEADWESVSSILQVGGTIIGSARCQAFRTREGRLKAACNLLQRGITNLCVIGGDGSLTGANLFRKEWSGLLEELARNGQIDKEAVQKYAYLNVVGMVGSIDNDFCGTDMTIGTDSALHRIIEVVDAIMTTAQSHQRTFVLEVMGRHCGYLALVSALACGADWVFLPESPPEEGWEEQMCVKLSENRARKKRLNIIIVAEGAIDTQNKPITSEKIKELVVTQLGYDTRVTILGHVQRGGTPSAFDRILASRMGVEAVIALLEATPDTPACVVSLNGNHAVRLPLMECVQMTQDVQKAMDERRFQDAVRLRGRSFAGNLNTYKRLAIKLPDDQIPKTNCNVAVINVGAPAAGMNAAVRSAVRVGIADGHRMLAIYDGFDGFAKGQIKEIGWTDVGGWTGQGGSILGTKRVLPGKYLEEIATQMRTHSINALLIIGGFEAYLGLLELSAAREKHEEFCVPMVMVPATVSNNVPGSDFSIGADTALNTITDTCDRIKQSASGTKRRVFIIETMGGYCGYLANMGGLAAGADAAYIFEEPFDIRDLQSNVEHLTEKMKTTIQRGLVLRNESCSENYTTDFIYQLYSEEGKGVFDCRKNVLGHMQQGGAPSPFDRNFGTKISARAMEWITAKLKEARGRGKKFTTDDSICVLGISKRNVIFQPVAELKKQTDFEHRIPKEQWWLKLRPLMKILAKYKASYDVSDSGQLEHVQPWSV
In short: as §2

H9c2 rat cardiomyoblasts [4] = assay: 13C-lactate metabolic tracing into pyruvate; format: cell-based
H9c2 rat cardiomyoblasts [5] = assay: 13C-glucose metabolic tracing into lactate; format: cell-based; settings: for labeling of lactate from 13C-glucose: BSA-conjugated palmitate vs BSA
GAPDH = GAPDH (Homo sapiens, UniProt P04406); assay: MIDAS protein-metabolite interaction screen; format: binding; settings: significant PMI Q < 0.01
Sestrin2 = target: T6, Sestrin2 (Homo sapiens, UniProt P58004); assay: MIDAS protein-metabolite interaction screen; format: binding; settings: significant PMI Q < 0.01
T6 sequence (P58004 1-480): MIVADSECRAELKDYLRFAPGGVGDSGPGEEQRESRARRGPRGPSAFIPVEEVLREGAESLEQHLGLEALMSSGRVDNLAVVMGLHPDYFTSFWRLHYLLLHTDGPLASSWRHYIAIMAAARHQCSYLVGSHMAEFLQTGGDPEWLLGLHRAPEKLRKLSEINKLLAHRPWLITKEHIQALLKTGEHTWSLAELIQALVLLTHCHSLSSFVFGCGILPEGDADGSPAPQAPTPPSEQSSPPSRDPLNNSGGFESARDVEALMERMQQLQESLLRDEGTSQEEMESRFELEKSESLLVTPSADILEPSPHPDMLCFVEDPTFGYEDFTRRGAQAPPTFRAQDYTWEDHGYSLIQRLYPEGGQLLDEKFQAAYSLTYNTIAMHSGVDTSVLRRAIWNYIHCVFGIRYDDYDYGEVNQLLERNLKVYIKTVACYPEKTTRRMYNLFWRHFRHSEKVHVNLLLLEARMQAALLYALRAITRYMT
In short: as §2

[6] = target: glucose-6-phosphate isomerase (GPI) (Homo sapiens, UniProt P06744); assay: MIDAS protein-metabolite interaction screen; format: binding; settings: significant PMI Q < 0.01
In short: as §2

LDHB [7] = target: T1, LDHB; assay: MIDAS protein-metabolite interaction screen; format: binding; settings: significant PMI Q < 0.01
In short: as §2

LDHA [8] = target: T2, LDHA; assay: MIDAS protein-metabolite interaction screen; format: binding; settings: significant PMI Q < 0.01
In short: as §2

fumarase = target: T7, fumarase (Homo sapiens, UniProt P07954); assay: Differential scanning fluorimetry; format: binding; settings: read-out: apparent dissociation constant (Kd app); DSF, fumarase
T7 sequence (P07954 45-510): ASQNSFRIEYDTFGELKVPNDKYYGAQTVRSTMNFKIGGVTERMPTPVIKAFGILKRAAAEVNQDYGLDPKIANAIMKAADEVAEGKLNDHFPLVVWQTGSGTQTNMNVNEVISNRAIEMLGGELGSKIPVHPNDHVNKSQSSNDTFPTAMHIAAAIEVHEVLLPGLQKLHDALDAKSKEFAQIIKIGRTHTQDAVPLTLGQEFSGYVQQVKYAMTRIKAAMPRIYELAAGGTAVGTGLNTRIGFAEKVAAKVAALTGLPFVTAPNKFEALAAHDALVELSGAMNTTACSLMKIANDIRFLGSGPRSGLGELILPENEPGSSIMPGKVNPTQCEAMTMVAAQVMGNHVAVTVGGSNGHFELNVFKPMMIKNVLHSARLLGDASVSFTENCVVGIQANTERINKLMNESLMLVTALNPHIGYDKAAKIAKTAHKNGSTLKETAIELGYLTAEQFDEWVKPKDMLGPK

[9] = dimethylated fatty acid analogs

Chain of PKM2 (P14618 whole entry): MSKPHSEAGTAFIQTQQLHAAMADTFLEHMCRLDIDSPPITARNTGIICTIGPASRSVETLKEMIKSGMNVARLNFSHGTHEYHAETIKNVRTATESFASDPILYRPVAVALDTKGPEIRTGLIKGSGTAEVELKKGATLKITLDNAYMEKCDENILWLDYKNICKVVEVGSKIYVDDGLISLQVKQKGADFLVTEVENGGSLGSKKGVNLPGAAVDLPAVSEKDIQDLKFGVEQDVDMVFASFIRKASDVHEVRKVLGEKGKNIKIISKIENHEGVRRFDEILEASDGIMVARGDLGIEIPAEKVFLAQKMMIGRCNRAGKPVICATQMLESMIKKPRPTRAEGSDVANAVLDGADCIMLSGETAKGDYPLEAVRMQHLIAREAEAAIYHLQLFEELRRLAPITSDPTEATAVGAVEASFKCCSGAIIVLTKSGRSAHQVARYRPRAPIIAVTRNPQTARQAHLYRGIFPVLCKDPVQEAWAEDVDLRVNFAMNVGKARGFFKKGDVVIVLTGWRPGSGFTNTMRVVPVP
T1 sequence (P07195 whole entry, canonical isoform): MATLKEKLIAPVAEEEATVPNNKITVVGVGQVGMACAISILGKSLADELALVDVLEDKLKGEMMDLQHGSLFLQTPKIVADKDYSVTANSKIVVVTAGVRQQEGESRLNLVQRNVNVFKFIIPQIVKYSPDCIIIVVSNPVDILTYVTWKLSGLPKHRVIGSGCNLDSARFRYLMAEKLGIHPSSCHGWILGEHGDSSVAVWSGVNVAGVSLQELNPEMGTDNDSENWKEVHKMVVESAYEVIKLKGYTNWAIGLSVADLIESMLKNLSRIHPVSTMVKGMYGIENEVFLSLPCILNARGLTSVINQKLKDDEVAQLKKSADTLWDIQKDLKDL
Chain of GAPDH (P04406 whole entry): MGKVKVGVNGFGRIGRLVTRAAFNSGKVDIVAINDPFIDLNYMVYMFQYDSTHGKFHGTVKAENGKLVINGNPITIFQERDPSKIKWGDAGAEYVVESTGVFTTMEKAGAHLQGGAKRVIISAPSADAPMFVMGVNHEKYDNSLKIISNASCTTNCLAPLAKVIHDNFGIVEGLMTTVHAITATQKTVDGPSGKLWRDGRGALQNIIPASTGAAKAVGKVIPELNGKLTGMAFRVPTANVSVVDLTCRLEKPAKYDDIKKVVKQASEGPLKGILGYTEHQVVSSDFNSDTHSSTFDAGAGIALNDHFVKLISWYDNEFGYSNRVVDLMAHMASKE
Chain of PGAM1 (P18669 whole entry): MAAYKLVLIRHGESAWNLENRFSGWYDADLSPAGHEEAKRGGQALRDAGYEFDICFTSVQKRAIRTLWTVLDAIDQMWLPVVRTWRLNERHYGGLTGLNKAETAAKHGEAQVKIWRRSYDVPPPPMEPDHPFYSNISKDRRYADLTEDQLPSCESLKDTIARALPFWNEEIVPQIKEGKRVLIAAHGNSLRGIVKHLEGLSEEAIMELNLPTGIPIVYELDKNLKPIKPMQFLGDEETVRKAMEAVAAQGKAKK

Compound: Nc1ncnc2c1ncn2[C@@H]1O[C@H](COP(=O)(O)OP(=O)(O)O)[C@@H](O)[C@H]1O [ADP, adenosine diphosphate]
inhibition of LDHB enzyme activity (LDHB [1]): only at supraphysiological concentrations | inhibition of LDHA enzyme activity (LDHA [2]): only at supraphysiological concentrations

Compound: C=C(OP(=O)(O)O)C(=O)O [PEP, phosphoenolpyruvate]
MIDAS protein-metabolite interaction (PGAM2): interacted | MIDAS protein-metabolite interaction (PGAM1): interacted

Compound: CCCCCCCCCCCCCCCC(=O)O [Palmitate, palmitate]
pyruvate labeling from 13C-lactate (H9c2 rat cardiomyoblasts [4]; Ldha−/− H9c2 cells): unaffected | pyruvate labeling from 13C-lactate (H9c2 rat cardiomyoblasts [4]; Ldha−/−Ldhb−/− H9c2 cells): unaffected | generation of m+3 pyruvate from 13C-lactate (H9c2 rat cardiomyoblasts [4]; Ldhb−/− H9c2 cells): blunted | generation of m+3 pyruvate from 13C-lactate (H9c2 rat cardiomyoblasts [4]; WT H9c2 cells): blunted | labeling of lactate from 13C-glucose (H9c2 rat cardiomyoblasts [5]; Ldhb−/− H9c2 cells): decreased | labeling of lactate from 13C-glucose (H9c2 rat cardiomyoblasts [5]; WT H9c2 cells): decreased

Compound: N[C@@H](Cc1cc(I)c(O)c(I)c1)C(=O)O [3,5-diiodo-L-tyrosine]
MIDAS protein-metabolite interaction (PKM2): interacted

Compound: CCC/C=C/C/C=C/C=C/C=N/NN=O [triacsin C, reference compound]
effect on palmitate-mediated inhibition of pyruvate labeling (H9c2 rat cardiomyoblasts [4]; 13C-lactate tracing in presence of palmitate): prevented | effect on palmitate-mediated inhibition of lactate labeling (H9c2 rat cardiomyoblasts [5]; 13C-glucose tracing in presence of palmitate): prevented

Compound: NCCCN [1,3-diaminopropane]
MIDAS protein-metabolite interaction (Sestrin2): bind | MIDAS protein-metabolite interaction (CASTOR1): bind

Compound: CCCCCCCCCCCCCCCCC(C)(C)C(=O)O [DiMeSte, 2,2-dimethyl-stearate, reference compound]
13C-lactate tracing (H9c2 rat cardiomyoblasts [4]; [9]): inhibited | 13C-glucose tracing (H9c2 rat cardiomyoblasts [5]; [9]): inhibited

Compound: Nc1ncnc2c1ncn2[C@@H]1O[C@H](COP(=O)(O)O)[C@@H](O)[C@H]1O [AMP, adenosine monophosphate]
inhibition of LDHB enzyme activity (LDHB [1]): only at supraphysiological concentrations | inhibition of LDHA enzyme activity (LDHA [2]): only at supraphysiological concentrations

Compound: Cc1cc2nc3c(=O)[nH]c(=O)nc-3n(C[C@H](O)[C@H](O)[C@H](O)COP(=O)(O)OP(=O)(O)OC[C@H]3O[C@@H](n4cnc5c(N)ncnc54)[C@H](O)[C@@H]3O)c2cc1C [flavin adenine dinucleotide]
MIDAS protein-metabolite interaction (LDHB [7]): interactions | MIDAS protein-metabolite interaction (LDHA [8]): interactions

Compound: O=C(CO)[C@@H](O)[C@H](O)[C@H](O)[C@H](O)COP(=O)(O)O [sedoheptulose-7-phosphate]
MIDAS protein-metabolite interaction [3]: interacted

More lines, now with the values ahead:

MIDAS protein-metabolite interaction (PKM2): interacted
Compound: CN1c2c(nc(N)[nH]c2=O)NCC1CNc1ccc(C(=O)N[C@@H](CCC(=O)O)C(=O)O)cc1 (stereo partly drawn) [5-MTHF, 5-methyltetrahydrofolate]

MIDAS protein-metabolite interaction (CASTOR1): most enriched interactors
Compound: N=C(N)NCCC[C@H](N)C(=O)O [arginine]

MIDAS protein-metabolite interaction [3]: interacted
Compound: O=C(COP(=O)(O)O)[C@@H](O)[C@H](O)[C@H](O)COP(=O)(O)O [fructose 1,6-bisphosphate]

MIDAS protein-metabolite interaction (PGAM2): interacted | MIDAS protein-metabolite interaction (PGAM1): interacted | MIDAS protein-metabolite interaction (GAPDH): interacted
Compound: O=C(O)C(COP(=O)(O)O)OP(=O)(O)O (stereo not drawn) [2,3-BPG, 2,3-bisphosphoglycerate]

MIDAS protein-metabolite interaction (PGAM1): interacted | MIDAS protein-metabolite interaction (GAPDH): interacted
Compound: O=P(O)(O)O[C@@H]1[C@H](O)[C@H](O)[C@@H](OP(=O)(O)O)[C@H](OP(=O)(O)O)[C@H]1O [inositol-1,4,5-trisphosphate]

MIDAS protein-metabolite interaction [6]: interacted
Compound: O=C[C@H](O)[C@@H](O)[C@H](O)[C@H](O)COP(=O)(O)O [glucose-6-phosphate]

MIDAS protein-metabolite interaction (LDHB [7]): interactions | MIDAS protein-metabolite interaction (LDHA [8]): interactions | MIDAS protein-metabolite interaction (GAPDH): interacted
Compound: NC(=O)c1ccc[n+]([C@@H]2O[C@H](COP(=O)([O-])OP(=O)(O)OC[C@H]3O[C@@H](n4cnc5c(N)ncnc54)[C@H](O)[C@@H]3O)[C@@H](O)[C@H]2O)c1 [NAD, nicotinamide adenine dinucleotide]

MIDAS protein-metabolite interaction [6]: interacted
Compound: O=C(CO)[C@@H](O)[C@H](O)[C@H](O)COP(=O)(O)O [fructose-6-phosphate]

Kd (fumarase): 3.87 mM
Compound: O=C(O)/C=C/C(=O)O [fumarate]

MIDAS protein-metabolite interaction (PGAM2): interacted | MIDAS protein-metabolite interaction (PGAM1): interacted
Compound: O=C(O)[C@H](O)COP(=O)(O)O [3PG, 3-phosphoglycerate]

MIDAS protein-metabolite interaction (Sestrin2): bind | MIDAS protein-metabolite interaction (CASTOR1): bind
Compound: NCCCCN=C(N)N [agmatine]

MIDAS protein-metabolite interaction (PKM2): interacted
Compound: Nc1nc2c(ncn2[C@@H]2O[C@H](COP(=O)(O)OP(=O)(O)O)[C@@H](O)[C@H]2O)c(=O)[nH]1 [GDP, guanosine diphosphate]

MIDAS protein-metabolite interaction (Sestrin2): bind | MIDAS protein-metabolite interaction (CASTOR1): bind
Compound: NCCCCCN [cadaverine]

MIDAS protein-metabolite interaction (LDHB [7]): interactions | MIDAS protein-metabolite interaction (LDHA [8]): interactions
Compound: O=C(O)CC(=O)C(=O)O [oxaloacetate]
